Sampled rows, rich in hits. Any-hit rate of the full collection: about 3%.
Cardio protect: myocardial damage modulation in H9c2 cells | protection from H2O2 cell death, % at 20 µM | 0.63% of 360,000 active | H9c2 cardiomyocytes, H2O2 injury protection, ATPLite, 2 h;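 active means compounds giving at least 50% protection of heart cells from peroxide-induced death in the single-dose screen, raw or plate-pattern-corrected value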;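 further: 0% = DMSO wells with peroxide and 100% = DMSO wells without peroxide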
DSG3 Ab inh: human desmoglein-3 autoantibody binding inhibition; DSG3-coupled beads, scFv-anti-DSG3-GFP binding, flow cytometry; stronger effect = lower value; binding (percent of control), % at 10 µM; 0.48% of 310,000 active; P32926;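 active means binding more than 3 SD below its plate's average and above zero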;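 further: hits lower antibody fragment binding to DSG3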
Granule exo inh: blocks lytic granule exocytosis; TALL-104 LAMP-1 surface exposure, flow cytometry; cells stimulated with thapsigargin and PMA; 0.66% of 360,000 active; inhibition, % at 10 µM; AID 651702;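 active means inhibition above about 55%, limit read from the data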
SENP1 inh: blocks the human SENP1 SUMO protease catalytic domain; recombinant SENP1 catalytic domain, CyPet-SUMO1-YPet FRET cleavage; inhibition, % at 10 µM; 0.21% of 360,000 active; AID 624204;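 active means inhibition at least 30% at 10 µM, raw YFP signal under a set limit, fluorescence ratio 0.5 to 1.5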;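 further: 0% = enzyme with DMSO and 100% = no enzyme wells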
Target sequence (Q9P0U3 419-644 limits assumed): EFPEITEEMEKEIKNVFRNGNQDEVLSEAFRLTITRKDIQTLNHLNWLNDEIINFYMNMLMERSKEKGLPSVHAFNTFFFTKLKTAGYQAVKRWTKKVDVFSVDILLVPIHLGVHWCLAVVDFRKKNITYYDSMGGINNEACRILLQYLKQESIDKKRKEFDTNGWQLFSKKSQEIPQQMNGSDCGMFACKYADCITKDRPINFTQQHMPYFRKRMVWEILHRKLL
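system = hSENP1 catalytic domain, recombinant | reagent = SFCypet-SUMO1-SFYpet substrate at 25 nM | doses = one dose per compound, 10 µM, 0.5% DMSO | incubation = enzyme reaction for 50 min at room temperature, dark | measured by = FRET, CFP and YFP emission | controls = no-enzyme low, enzyme-DMSO high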
HNF4A DNA FP: change in binding of human HNF4 alpha to DNA. P41235. HNF4a-FITC DNA binding, fluorescence polarization, 1 h. activity change, % at 10 µM. 0.3% of 360,000 active; in the data active means activity change above about 30%, passing the limit was not always enough
Myeloid diff 2: myeloid differentiation induction; ER-HoxA9 myeloid progenitors, lysozyme-GFP differentiation, flow cytometry; calls only at 10 µM; 1% of 360,000 active; AID 624256;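 active means normalized GFP-positive differentiation at or above the plate's own cutoff, the solvent-only control mean plus 3 SD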;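 further: cells exposed to compound for four days before flow analysis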
Myeloid diff CP1: compounds promoting myeloid differentiation. 2% of 2,300 active. calls only. shares compounds with Myeloid diff 2. ER-HoxA9 myeloid progenitors, GFP/Mac1 double-positive flow;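 active means share of green or green-and-red cells above 9 and 9% in run 1 or 4 and 3% in run 2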
GFP autofluor: counter-screen for myeloid differentiation promoters: compound fluorescence; shares compounds with Myeloid diff 2; 7.4% of 2,300 active; ER-HoxA9 myeloid progenitors, no estrogen, GFP autofluorescence flow cytometry; vehicle wells 0%, positive control 100%; fluorescence response, % (concentration not given with the values);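 active means over 5% cells positive for green fluorescent reporter, or over 2% positive for both it and APC stain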;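 further: range taken on the double positive population between DMSO and positive control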
* hit, by the source's call; i = inactive; ? = inconclusive; / = not tested or not shown; + = active, no number.

SMILES	Cardio protect	DSG3 Ab inh	Granule exo inh	SENP1 inh	HNF4A DNA FP	Myeloid diff 2	Myeloid diff CP1	GFP autofluor
Cc1ccc(C)c2sc(N3CCN(C(=O)c4ccc([N+](=O)[O-])o4)CC3)nc12	-4	?	1	0	-7	i	i	0
COc1ccccc1Oc1nnnn1-c1ccc(C(N)=O)cc1	1	105	-3	2	-3	i	i	1
CCC(C)Nc1nc2c(c(=O)[nH]c(=O)n2C)n1CCC(C)C (centres undefined)	-2	108	0	-1	-1	+	i	1
CC(=O)Nc1ccc(OCC(O)Cn2c3ccccc3c3ccccc32)cc1 (centres undefined)	0	95	1	1	0	i	i	8.5*
COC(=O)C(C)Sc1nnc2n(-c3cccc(C)c3)c(=O)c3c4c(sc3n12)CCCC4 (centres undefined)	31	99	1	2	3	i	i	0
Cc1cc(C)n2c(NC3CCCC3)c(-c3cc4ccccc4o3)nc2n1	/	/	4	-20	11	i	i	2
CC1(C)CC(=O)C/C(=N/NC(=O)c2ccc(-c3ccccc3)cc2)C1	0	96	-1	-6	19	+	i	5.2*
Cc1ccc(S(=O)(=O)NCC(=O)N(CC2CCCO2)C(C(=O)NC2CCCCC2)C(C)C)cc1 (centres undefined)	-5	98	5	2	-1	i	/	/
CCCn1ncc2c(Nc3ccc(C)c(C)c3)ncnc21	2	88	7	0	-1	i	/	/
CCN1CCN(S(=O)(=O)c2ccc(Oc3ccccc3OC)cc2)CC1	-13	112	0	2	0	i	/	/
Cc1cc(C)c(N(CC(=O)NCc2ccccc2)C(=O)c2csnn2)c(C)c1	-5	86	3	4	-2	i	/	/
CC(=O)Nc1ccc(NC(=O)C(C)O/N=C/c2cccc([N+](=O)[O-])c2)cc1 (centres undefined)	2	102	-1	1	2	i	i	0
CN(Cc1ccc(C(C)(C)C)cc1)C(=O)c1ccc2c(c1)OCO2	-4	114	-2	2	-2	i	/	/
Oc1ccc2ccccc2c1C=Nc1ccccc1Br	19	193	19	-50	-22	i	i	0
O=C1CSC(c2ccccc2[N+](=O)[O-])N1CCc1ccccc1 (centres undefined)	-1	87	-3	1	0	i	/	/
COC(=O)c1cc2c(=O)c3ccccc3oc2nc1/C=C/N(C)C	44	117	4	-21	110	+	+	1
COc1ccc(/C=N/N2CCN(c3ccc(Cl)cc3)CC2)cc1O	0	97	3	0	0	i	/	/
O=c1cc(-c2ccccc2Cl)oc2c(Br)ccc(O)c12	-5	97	-5	0	-1	+	i	0
Cc1cc2cc(C)c(NCCNC(=O)c3cccc(F)c3)nc2cc1C	-1	105	23	-3	4	i	/	/
CCCN(CC(=O)Nc1ccccc1OC)C(=O)CN1C(=O)NC2(CCCCC2)C1=O	4	97	6	-6	4	+	i	0
S=C(Nc1ccc(Oc2ccccc2)cc1)N(CCCN1CCOCC1)Cc1ccccn1	-4	118	3	1	-5	+	i	0
Cc1cccc2sc(NC(=O)CCn3cccc3)nc12	9	100	2	-1	3	i	/	/
CC1Cc2ccccc2N1C(=O)c1ccnc(C(C)(C)C)c1 (centres undefined)	-5	97	-4	-3	6	+	i	0
Clc1ccc(Oc2nc(Oc3ccc(Cl)cc3)nc(N3CCOCC3)n2)cc1	-13	91	-2	1	6	+	i	1
C[C@H]1CN([C@@H](C)CO)C(=O)CCCn2nncc2CO[C@H]1CN(C)S(=O)(=O)c1ccc2c(c1)OCCCO2	0	/	-3	0	-1	i	i	0
SMILES	Cardio protect	DSG3 Ab inh	Granule exo inh	SENP1 inh	HNF4A DNA FP	Myeloid diff 2	Myeloid diff CP1	GFP autofluor
CC(Sc1ccccc1)C(=O)N1CCN(S(=O)(=O)c2cccc(Br)c2)CC1 (centres undefined)	-4	93	29	1	0	i	/	/
CC(=O)OCCNc1cc(N2CCN(C)CC2)c2noc3c2c1C(=O)c1ccccc1-3	9	90	-2	12	-20	i	/	/
Cc1onc(-c2ccccc2)c1C(=O)N(C)CC(=O)Nc1ccc(F)c(F)c1F	4	100	6	-1	1	i	/	/
CCCCn1c(-c2ccoc2C)n[nH]c1=S	-3	100	1	-1	-2	+	i	0
COc1cc(CNc2ccc3[nH]c(=O)[nH]c3c2)ccc1OCc1ccccc1Cl	4	107	-13	2	2	i	i	0
O=C(Cn1c(=O)[nH]c2ccsc2c1=O)NC1CCCCC1	6	104	-2	1	3	+	i	0
COc1ccc(NC(=O)CCN2CC(C)OC(C)C2)c(OC)c1 (centres undefined)	9	/	3	0	0	+	i	0
CCOc1ccc(Cl)cc1S(=O)(=O)N1CCC(C(=O)NCC2CCCO2)CC1 (centres undefined)	0	/	-7	1	1	/	/	/
O=C(CSc1ccsc1[N+](=O)[O-])N1CCN(c2ccccc2)CC1	-3	97	2	2	-5	i	/	/
O=C(NCc1ccc(F)c(F)c1)c1cccc2c(-c3cccnc3)coc12	-4	/	-2	0	1	i	/	/
COc1ccc(-c2nc(-c3ccccc3)ncc2S(C)(=O)=O)cc1	-4	75	0	2	-2	i	/	/
C/C(=C1/SC(N2CCCC2)=NC1=O)c1ccc(Br)cc1	2	110	12	1	1	+	+	1
